These results are taken from ChEMBL document CHEMBL4017505 (J Med Chem, 2017).

The source made the active and inactive calls. The rule behind the calls is not given here.

In series [1] the test system is Mus musculus. The experiment in a line: Antinociceptive activity in sc dosed CD-1 mouse assessed as inhibition of acetic acid-induced writhing treated 30 mins prior to test followed by acetic acid challenge measured for 10 mins starting 5 mins post acetic acid challenge. Type of series: functional. A digest of the protocol:
(§1)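 Male CD1 mice (30–35 g, 6–8 weeks) given compound or saline sc at 10 μL/g. […] ED50 by Litchfield–Wilcoxon from dose–response. Doses expressed as salts; ≥5 mice per group, each used once.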

Series [2] relates to Mus musculus. The series is described as follows: Antinociceptive activity in CD-1 mouse assessed as inhibition of acetic acid-induced writhing at 10 mg/kg, sc treated 30 mins prior to test followed by acetic acid challenge measured for 10 mins starting 5 mins post acetic acid challenge. In kind it is functional, organism-based. A digest of the protocol:
as §1

The target in series [3] is Kappa-type opioid receptor (Homo sapiens) (UniProt P41145).
Kappa-type opioid receptor (Homo sapiens), sequence (P41145 whole entry): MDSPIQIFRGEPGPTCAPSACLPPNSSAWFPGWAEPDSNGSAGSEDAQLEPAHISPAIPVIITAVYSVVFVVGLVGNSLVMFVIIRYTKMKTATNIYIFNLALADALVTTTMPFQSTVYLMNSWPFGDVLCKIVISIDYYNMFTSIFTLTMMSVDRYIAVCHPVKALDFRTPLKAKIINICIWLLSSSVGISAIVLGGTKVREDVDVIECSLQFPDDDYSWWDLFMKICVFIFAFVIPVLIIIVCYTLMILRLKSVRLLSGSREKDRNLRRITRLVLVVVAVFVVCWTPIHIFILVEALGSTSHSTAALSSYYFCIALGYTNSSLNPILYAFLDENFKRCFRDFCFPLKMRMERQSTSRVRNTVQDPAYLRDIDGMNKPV
Series [4] has as its system Mus musculus. The experiment in a line: In vivo antagonist activity at kappa opioid receptor in CD-1 mouse assessed as reversal of U50,488-induced inhibition of acetic acid-mediated writhing at 10 mg/kg, sc treated 15 mins prior to U50,488 measured for 10 mins starting 5 mins post acetic acid challenge. In kind it is functional, organism-based. A digest of the protocol: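 Male CD1 mice received test compound 10 mg/kg sc, then U50,488 2 mg/kg sc 15 min later. Acetic acid 0.6% ip given 25 min after U50,488 dosing; writhes counted for 10 min. Compared with saline controls. ≥5 mice per group, sc volume 10 μL/g.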

Series [5] has as its system Mus musculus. The experiment in a line: Antinociceptive activity in CD-1 mouse assessed as inhibition of acetic acid-induced writhing at […], sc treated 30 mins prior to test followed by acetic acid challenge measured for 10 mins starting 5 mins post acetic acid challenge in presence of KOP receptor antagonist nor-BNI. In kind it is functional, organism-based. (In general: An intraperitoneal irritant provokes the stretching counted in writhing tests.)

Series [6] concerns Mus musculus. The series is described as follows: Toxicity in CD-1 mouse assessed as motor impairment at 5 mg/kg, sc treated 30 mins prior to test by rotarod test. In kind it is organism-based. The note with it: in vivo, 0.5 h.
In series [7] the target is Kappa-type opioid receptor (Homo sapiens) (UniProt P41145). The series is described as follows: Agonist activity at human kappa opioid receptor expressed in CHO cell membranes after 60 mins by [35S]GTPgammaS binding assay relative to U69,593. In kind it is functional. A digest of the protocol: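 Membranes (8–15 μg) from CHO cells stably expressing human KOP, in 20 mM HEPES, 10 mM MgCl2, 100 mM NaCl, pH 7.4. Incubated with 0.05 nM [35S]GTPγS, 10 μM GDP and graded compound for 60 min at 25 °C. Nonspecific binding with 10 μM GTPγS; basal binding without ligand. Filtered and counted. Efficacy given as % stimulation relative to U69,593. Duplicates, ≥3 experiments.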
(In general: Binding of GTPγS marks nucleotide exchange on a G protein.)

Series [8] has as its system Mus musculus. The series is described as follows: Toxicity in CD-1 mouse assessed as motor impairment at 7.5 mg/kg, sc treated 30 mins prior to test by rotarod test. Type of series: organism-based. The note with it: in vivo, 0.5 h.
Series [9] relates to Mus musculus. The series is described as follows: Antinociceptive activity in CD-1 mouse assessed as inhibition of acetic acid-induced writhing at 1 mg/kg, sc treated 30 mins prior to test followed by acetic acid challenge measured for 10 mins starting 5 mins post acetic acid challenge in presence of KOP receptor antagonist nor-BNI. Type of series: functional, organism-based. A digest of the protocol: (§2)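 Writhing test in male CD1 mice: nor-BNI 20 mg/kg sc given 24 h before sc test compound. Acetic acid 0.6% ip at 25 min after compound; writhes counted for 10 min. Inhibition calculated as % reduction against saline controls. ≥5 mice per group.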

In series [10] the test system is Mus musculus. The series is described as follows: Toxicity in CD-1 mouse assessed as motor impairment at […], sc treated 30 mins prior to test by rotarod test. Type of series: organism-based. Conditions: in vivo, 0.5 h. On the technique in general: In the rotarod test animals must keep their balance on a rotating rod.
In series [11] the test system is Mus musculus. The experiment in a line: Antinociceptive activity in CD-1 mouse assessed as inhibition of acetic acid-induced writhing at 5 mg/kg, sc treated 30 mins prior to test followed by acetic acid challenge measured for 10 mins starting 5 mins post acetic acid challenge in presence of KOP receptor antagonist nor-BNI. Type of series: functional, organism-based. The essentials:
as §2

Series [12] has as its system Mus musculus. The experiment in a line: Toxicity in CD-1 mouse assessed as motor impairment at 10 to 20 mg/kg, sc treated 30 mins prior to test by rotarod test. In kind it is organism-based. Conditions: in vivo, 0.5 h.
In series [13] the test system is Mus musculus. The series is described as follows: Toxicity in CD-1 mouse assessed as motor impairment at 15 mg/kg, sc treated 30 mins prior to test by rotarod test. Type of series: organism-based. Conditions: in vivo, 0.5 h.
Series [14] concerns Mus musculus. The series is described as follows: Toxicity in CD-1 mouse assessed as motor impairment at 5 to 10 mg/kg, sc treated 30 mins prior to test by rotarod test. In kind it is organism-based. The note with it: in vivo, 0.5 h.

As for `Oc1cccc(CCN(CCc2cccc(O)c2F)CC2CCC2)c1`, the inhibition result with Mus musculus [1] was “Dose-dependent effect”.
Regarding `Oc1ccc(CCN(CCc2cccc(O)c2F)CC2CCC2)cc1`, the inhibition result with Mus musculus [1] was “Dose-dependent effect”.
As to `Oc1ccc(CCN(CCc2cccc(O)c2)CC2CC2)cc1`, in the series with Mus musculus [2], the inhibition entry was “inactive”. This molecule gave a Ke in [3] of 24.3 nM. Moreover, the inhibition result in the series with Mus musculus [4] is “Active”.
Take `Cl.Oc1cccc(CCN(CCc2ccccc2)CC2CCCCC2)c1`: the inhibition entry in the series with Mus musculus [5] was “inactive”. Besides, the Activity entry in the series with Mus musculus [6] is listed as “Non-Toxic”. For the same molecule, in the series with Mus musculus [1], the inhibition result was “Dose-dependent effect”.
In the case of `C=CCN(CCc1ccc(O)cc1)CCc1cccc(O)c1`, in series [7], the Efficacy was determined as 29.8%.
Take `c1ccc(CCN(CCc2ccccc2)CC2CCC2)cc1`: the Efficacy in [7] worked out at 91.9%.
Consider `CC(C)CCN(CCc1cccc(O)c1)CCc1cccc(O)c1`, for which the inhibition result with Mus musculus [1] was “Dose-dependent effect”.
On to `Oc1cccc(CCN(CCc2cccc(O)c2)CC2CC2)c1`, for which the inhibition result with Mus musculus [1] is “Dose-dependent effect”.
Turning to `Oc1cccc(CCN(CCc2cccc(O)c2)CC2CCC2)c1`, the inhibition result in the series on Mus musculus [1] is “Dose-dependent effect”.
In series [7], `Oc1ccc(CCN(CCc2cccc(O)c2)CC2CCCCC2)cc1` came in with an Efficacy of 84.3%. For the same molecule, the inhibition result in the series with Mus musculus [1] is “Dose-dependent effect”.
Take `CC(C)CCN(CCc1ccccc1)CCc1cccc(O)c1`: the inhibition result in the series on Mus musculus [1] was “Dose-dependent effect”.
In series [7], `Oc1cccc(CCN(CCc2cccc(O)c2)CC2CCCC2)c1` showed an Efficacy of 80.4%. In addition, in the series with Mus musculus [1], the inhibition result is “Dose-dependent effect”.
The matching figures for `Oc1cccc(CCN(CCc2ccccc2)Cc2ccccc2)c1`: 79.5% and “Dose-dependent effect”.
`Oc1cccc(CCN(CCc2cccc(O)c2)CC2CCCCC2)c1` displayed an Efficacy in series [7] of 91.1%. The inhibition result in the series on Mus musculus [1] was “Dose-dependent effect”.
Regarding `Cl.Oc1cccc(CCN(CCc2ccccc2)CC2CCCCC2)c1F`, the Activity entry in the series on Mus musculus [8] was “Non-Toxic”. This molecule also gave an Efficacy in series [7] of 88.9%. For the same molecule, the inhibition result in the series with Mus musculus [1] is “Dose-dependent effect”.
Take `Cl.Oc1cccc(CCN(CCc2ccccc2)CC2CCCC2)c1`: the inhibition result with Mus musculus [9] is “inactive”. The Efficacy in series [7] worked out at 82.8%. Further, the inhibition entry with Mus musculus [1] is “Dose-dependent effect”. Also, in the series on Mus musculus [10], the Activity entry is “Non-Toxic”.
With `Oc1cccc(CCN(CCc2ccccc2)CC2CC2)c1`, in the series on Mus musculus [11], the inhibition entry was “inactive”. Moreover, the Activity entry in the series on Mus musculus [12] is given as “Non-Toxic”. Also, the inhibition result in the series with Mus musculus [1] was “Dose-dependent effect”.
`Oc1ccc(CCN(CCc2cccc(O)c2)CC2CCC2)cc1`: the inhibition result in the series with Mus musculus [1] was “Dose-dependent effect”.
As to `Cl.Oc1cccc(CCN(CCc2ccccc2)CC2CCC2)c1F`, the Activity result with Mus musculus [13] was “Non-Toxic”. This molecule also registered an Efficacy in [7] of 66.1%. Further, the inhibition result with Mus musculus [1] was “Dose-dependent effect”.
Regarding `Oc1cccc(CCN(CCc2ccccc2)CC2CCC2)c1`, in the series with Mus musculus [14], the Activity entry was “Non-Toxic”.
